# Results reported in ChEMBL document CHEMBL4765370, “Design, synthesis, and biological evaluation of aryl piperazines with potential as antidiabetic agents via the stimulation of glucose uptake and inhibition of NADH:ubiquinone oxidoreductase” (Eur J Med Chem, 2020).
# Tests used:
# [1] = Volume of distribution in C57 Black mouse brain at 10 mg/kg, iv; format: ADME, organism-based
# In short: (§1)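 Male C57BL/6 mice (n = 3) dosed at 10 mg/kg by IV or oral (PO) route. Dosing solutions were formulated in 10% DMSO, 10% cremaphor and 80% saline. Compound levels were measured in plasma and tissues over time, and values are given as mean ± SEM.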
# [2] = Tmax in C57 Black mouse liver at 10 mg/kg, po; format: ADME, organism-based; in short: as §1
# [3] = Metabolic stability in mouse hepatocytes assessed as hepatic extraction ratio at 1 uM up to 120 mins by HPLC-MS/MS analysis; format: ADME, cell-based, Hepatocyte
# In short: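 Cryopreserved hepatocytes (human or mouse) added to buffer containing compound at 1 µM; incubated at 37 °C up to 120 min, stopped with acetonitrile containing internal standard. Centrifuged supernatant analysed for parent compound by HPLC-MS/MS; n = 2. Half-life and intrinsic clearance (µL/min/10^6 cells) derived; extraction ratio reported from these.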
# [4] = Protein binding mouse serum at 1 uM after 60 to 120 mins by HPLC-MS/MS analysis; format: ADME, cell-free; conditions: time 60-120 min, read-out: PB (converted)
# [5] = AUCinfinity in C57 Black mouse kidney at 10 mg/kg, po; format: ADME, organism-based; parameters: route oral, time infinity, dose 10 mg/kg
# In short: (§2)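 Male C57BL/6 mice were given a single 10 mg/kg dose either intravenously or orally. The oral and IV solutions were formulated in 10% DMSO, 10% cremaphor and 80% saline. Concentrations in plasma and in the tissues collected were determined after dosing, with n = 3 per route. Values are given as mean ± SEM.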
# [6] = AUCall in C57 Black mouse brain at 10 mg/kg, po; format: ADME, organism-based; parameters: dose 10 mg/kg; in short: as §2
# [7] = Cmax in C57 Black mouse kidney at 10 mg/kg, po; format: ADME, organism-based; parameters: route oral, dose 10 mg/kg; in short: as §2
# [8] = Half life in C57 Black mouse muscle at 10 mg/kg, iv; format: ADME, organism-based, Muscle tissue; in short: as §1
# [9] = AUCall in C57 Black mouse brain at 10 mg/kg, iv; format: ADME, organism-based; parameters: dose 10 mg/kg; in short: as §2
# [10] = Half life in human microsomes at 1 uM up to 120 mins by HPLC/MS-MS analysis; format: ADME, Microsome
# [11] = Tmax in C57 Black mouse plasma at 10 mg/kg, po; format: ADME, organism-based; in short: as §1
# [12] = Volume of distribution in C57 Black mouse plasma at 10 mg/kg, iv; format: ADME, organism-based; in short: as §1
# [13] = AUClast in C57 Black mouse plasma at 10 mg/kg, po; format: ADME, organism-based; parameters: route oral, time 0 - last, dose 10 mg/kg; in short: as §2
# [14] = AUCinfinity in C57 Black mouse brain at 10 mg/kg, iv; format: ADME, organism-based; parameters: time infinity, route intravenous, dose 10 mg/kg; in short: as §2
# CYP2C19 = CYP2C19 (Homo sapiens, UniProt P33261); test: Inhibition of human CYP2C19 using fluorogenic substrate incubated for 60 mins in presence of NADPH by fluorescence assay relative to control; format: ADME; conditions: probe fluorogenic substrate
# CYP2C19, sequence (P33261 whole entry): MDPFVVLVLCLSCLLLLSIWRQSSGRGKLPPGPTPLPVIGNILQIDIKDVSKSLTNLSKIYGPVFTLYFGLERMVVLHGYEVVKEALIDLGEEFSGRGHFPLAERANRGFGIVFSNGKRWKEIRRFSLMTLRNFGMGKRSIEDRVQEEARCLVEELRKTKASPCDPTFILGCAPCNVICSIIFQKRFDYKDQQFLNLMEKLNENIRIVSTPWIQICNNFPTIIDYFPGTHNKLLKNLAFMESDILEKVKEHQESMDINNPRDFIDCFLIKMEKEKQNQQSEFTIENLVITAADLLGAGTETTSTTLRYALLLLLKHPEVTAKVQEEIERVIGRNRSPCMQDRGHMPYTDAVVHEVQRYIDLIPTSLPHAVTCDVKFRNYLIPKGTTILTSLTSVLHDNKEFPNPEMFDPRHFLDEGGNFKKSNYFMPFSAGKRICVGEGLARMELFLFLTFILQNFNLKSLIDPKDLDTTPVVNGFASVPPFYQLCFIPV
# In short: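 Baculosomes each expressing a single cDNA-derived human P450 isozyme were incubated with compound at 10 µM, a fluorogenic substrate and NADPH. Incubation was at 37 °C for at least 60 min before fluorescence was read, n = 3.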
# [15] = Stability in human plasma assessed as parent compound remaining at 1 uM after 2 hrs by HPC-MS/MS analysis; format: ADME, cell-free; conditions: read-out: Stabilty
# In short: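 Buffer containing test compound at 1 µM was mixed with human or mouse blood plasma and incubated at 37 °C for 60–120 min. Parent compound remaining gave the plasma half-life and the percentage stable at 2 h.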
# [16] = AUClast in C57 Black mouse liver at 10 mg/kg, iv; format: ADME, organism-based; parameters: time 0 - last, route intravenous, dose 10 mg/kg; in short: as §2
# [17] = Volume of distribution in C57 Black mouse spleen at 10 mg/kg, iv; format: ADME, organism-based; in short: as §1
# C2C12 = test: Induction of glucose uptake in mouse C2C12 cells assessed as [3H]2-deoxyglucose uptake preincubated for 16 hrs followed by followed by [3H]2-deoxyglucose addition and measured after 10 mins by liquid scintillation counting method; format: functional
# In short: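 C2C12 mouse myoblasts were grown in high-glucose DMEM with 10% FBS. At 80% confluence they were differentiated into myotubes with 2% horse serum. Myotubes were exposed to compound (10 µM) for 16 h in medium with 0.1% horse serum, then washed with KRB pH 7.4 and given 1 µCi/mL [3H]-2-deoxyglucose for 10 min at 37 °C. After ice-cold washes and 0.1% SDS lysis, scintillation counts were normalised to BCA protein. Results are fold change vs DMSO, mean ± SEM, one-way ANOVA.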
# [18] = AUClast in C57 Black mouse spleen at 10 mg/kg, po; format: ADME, organism-based; parameters: time 0 - last, route oral, dose 10 mg/kg; in short: as §2
# [19] = Apparent permeability in MDCK-MDR1 cells at 10 uM after 30 mins by LC-MS/MS analysis; format: ADME, cell-based, Canis lupus familiaris; conditions: dog
# In short: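 Test article was taken from a 10 mM DMSO stock and diluted in DMEM to a final 10 µM donor solution, with 10 µM propranolol as internal standard. It was applied to hMDR1-MDCK monolayers on filters. Transfer to the receiver compartment was measured over 30 min in both directions, apical-to-basolateral and basolateral-to-apical. Quantification was by LC-MS/MS, n = 3.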
compound,measurement,setting,value
O=C(CCCc1cccs1)N1CCN(c2ccc(C(F)(F)F)cc2)CC1,Vd,[1],1.83 L/kg
same,Tmax,[2],15 min
same,"hepatic extraction ratio at 2 h, 1 µM",[3],0.48
same,fraction unbound at 1 µM,[4],0.0052
same,AUC(0-inf),[5],1280 ng·h/mL
same,AUC,[6],763 ng·h/mL
same,Cmax,[7],1640 ng/mL
same,half-life,[8],31.2 min
same,AUC,[9],246 ng·h/mL
same,half-life at 1 µM,[10],12 min
same,Tmax,[11],15 min
same,Vd,[12],1.69 L/kg
same,AUC(0-t),[13],520 ng·h/mL
same,AUC(0-inf),[14],253 ng·h/mL
same,inhibition at 1 h,CYP2C19,75.5%
same,"remaining at 2 h, 1 µM",[15],80%
same,AUC(0-t),[16],487 ng·h/mL
same,Vd,[17],3.19 L/kg
same,fold change (FC),C2C12,2.57
same,AUC(0-t),[18],1260 ng·h/mL
same,"Papp at 0.5 h, 10 µM",[19],27.1 ×10⁻⁶ cm/s
